Activity calls are given as the source filed them. The calls are words filed in the database; no cut-off is given here.
Legend:
[1] = target: T1, Polyunsaturated fatty acid 5-lipoxygenase (Homo sapiens) (UniProt P09917); assay: Inhibition of 5-lipoxygenase activity at 1000 uM by ferric-xylenol orange peroxide assay relative to control
T1 sequence (whole entry): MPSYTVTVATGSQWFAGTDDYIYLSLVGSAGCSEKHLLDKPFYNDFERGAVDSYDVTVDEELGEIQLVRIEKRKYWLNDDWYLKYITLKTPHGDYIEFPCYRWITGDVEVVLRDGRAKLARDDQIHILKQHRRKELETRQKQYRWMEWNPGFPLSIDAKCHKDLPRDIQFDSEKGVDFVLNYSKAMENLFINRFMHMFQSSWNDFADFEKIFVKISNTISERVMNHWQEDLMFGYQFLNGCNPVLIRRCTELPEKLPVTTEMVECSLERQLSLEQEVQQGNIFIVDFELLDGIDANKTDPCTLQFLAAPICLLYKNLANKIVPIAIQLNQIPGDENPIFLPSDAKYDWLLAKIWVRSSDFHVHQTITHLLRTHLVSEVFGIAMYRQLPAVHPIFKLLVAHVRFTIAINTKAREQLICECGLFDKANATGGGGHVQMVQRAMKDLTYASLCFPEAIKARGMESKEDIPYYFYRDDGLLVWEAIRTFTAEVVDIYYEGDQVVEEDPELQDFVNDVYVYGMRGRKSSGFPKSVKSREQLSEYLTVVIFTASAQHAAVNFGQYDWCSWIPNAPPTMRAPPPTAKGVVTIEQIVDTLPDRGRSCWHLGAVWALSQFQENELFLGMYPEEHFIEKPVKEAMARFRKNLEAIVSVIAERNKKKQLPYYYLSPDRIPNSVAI
Summary of the method: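 Modified ferric-xylenol orange peroxide assay. 5-Lipoxygenase with test substance and linoleic acid (80 mM) in 50 mM phosphate pH 6.3 was incubated 5 min. Ferric-xylenol orange reagent in perchloric acid was then added and A585 read 2 min later. Percent inhibition is relative to the control. Triplicates averaged.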

[2] = Antioxidant activity assessed as superoxide radical scavenging activity by NBT method; type: functional
Summary of the method: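 Riboflavin-photogenerated superoxide was detected by NBT reduction (McCord–Fridovich). The mixture held EDTA 6.0 µM, NaCN 3 µg, riboflavin 2 µM, NBT 50 µM and test substance in methanol, in 58 mM phosphate pH 7.8, 3 mL final. A560 was read before and after illumination. IC50 was taken from the plot of concentration in µM against % inhibition.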

[3] = tested on: Radical scavenging activity; assay: Antioxidant activity assessed as DPPH free radical scavenging activity; type: functional
Summary of the method: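 DPPH was used as a […] methanolic solution and mixed with a range of test concentrations. Mixtures stood in the dark for 50 min, then absorbance at 517 nm was read against a blank. Run in triplicate and averaged.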

[4] = tested on: Rattus norvegicus; assay: Antiinflammatory activity against carrageenan-induced paw edema in Wistar rat at 200 mg/kg, po administered 1 hr before inflammation induction measured after 3 hrs of carrageenan challenge relative to control; type: functional
Summary of the method: (§1)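 Wistar rats of either sex, 180-220 g, groups of six. Test material suspended in 1% Tween-80 and given orally 1 h before 0.1 mL of 1% w/v carrageenan in saline was injected subplantar into the left hind paw. Vehicle controls received 1% Tween-80 at 10 mL/kg. Paw volume was read by plethysmometer at 0 and 3 h. Percent inhibition compares mean edema volume with the control group.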

[5] = tested on: Rattus norvegicus; assay: Antiinflammatory activity against carrageenan-induced paw edema in Wistar rat at 25 mg/kg, po administered 1 hr before inflammation induction measured after 3 hrs of carrageenan challenge relative to control; type: functional; summary of the method: as §1

Activity [1] | IC50 [2] [µM] | IC50 [3] [µM] | Structure (SMILES) | inhibition in vivo at 200 mg/kg [4] [%] | Activity [5] [%]
inactive | – | – | O=C(OCC1=C[C@@H](O)[C@@H]2C=CO[C@@H](O[C@@H]3O[C@H](CO)[C@@H](O)[C@H](O)[C@H]3O)[C@H]12)c1ccc(O)cc1 | – | –
inactive | – | – | C[C@H]1[C@H]2[C@H](O[C@@H]3O[C@H](CO)[C@@H](O)[C@H](O)[C@H]3OC(=O)c3ccc(O)cc3)OC=C(C(=O)O)[C@H]2C[C@@H]1O | – | –
inactive | 31.9 | 11.4 | C[C@H]1[C@H]2[C@H](O[C@@H]3O[C@H](COC(=O)/C=C/c4ccc(O)c(O)c4)[C@@H](O)[C@H](O)[C@H]3OC(=O)c3ccc(O)cc3)OC=C(C(=O)O)[C@H]2C[C@@H]1O | – | –
– | 381 | 19 | Cc1cc(C(C)(C)C)c(O)c(C(C)(C)C)c1 [BUTYLATED HYDROXYTOLUENE] | – | –
inactive | – | – | C=C1[C@H]2[C@H](O[C@@H]3O[C@H](CO)[C@@H](O)[C@H](O)[C@H]3OC(=O)c3ccc(O)cc3)OC=C(C(=O)O)[C@H]2C[C@@H]1O | – | –
inactive | 24.3 | 15.2 | C[C@]1(O)CC[C@@H]2C(C(=O)O)=CO[C@@H](O[C@@H]3O[C@H](COC(=O)/C=C/c4ccc(O)c(O)c4)[C@@H](O)[C@H](O)[C@H]3OC(=O)c3ccc(O)cc3)[C@@H]21 | – | –
inactive | – | – | COc1cc(/C=C/C(=O)OC[C@H]2O[C@@H](O[C@@H]3OC=C(C(=O)O)[C@H]4CC[C@](C)(O)[C@@H]34)[C@H](OC(=O)c3ccc(O)cc3)[C@@H](O)[C@@H]2O)ccc1O | 20 | –
inactive | – | – | C[C@]1(O)CC[C@@H]2C(C(=O)O)=CO[C@@H](O[C@@H]3O[C@H](CO)[C@@H](O)[C@H](O)[C@H]3OC(=O)c3ccc(O)cc3)[C@@H]21 | – | –
– | – | – | O=C([O-])Cc1ccccc1Nc1c(Cl)cccc1Cl.[Na+] [DICLOFENAC SODIUM] | – | 62
inactive | 32 | 10.9 | C=C1[C@H]2[C@H](O[C@@H]3O[C@H](COC(=O)/C=C/c4ccc(O)c(O)c4)[C@@H](O)[C@H](O)[C@H]3OC(=O)c3ccc(O)cc3)OC=C(C(=O)O)[C@H]2C[C@@H]1O | – | –

Structure (SMILES) | Activity [1] | IC50 [2] [µM] | IC50 [3] [µM] | inhibition in vivo at 200 mg/kg [4] [%] | Activity [5] [%]
COc1ccc(O)c(C(C)(C)C)c1.COc1ccc(O)cc1C(C)(C)C [BUTYLATED HYDROXYANISOLE] | – | 966 | 18 | – | –
